In article PMC6923798 (Bioorganic chemistry, 2018):

What was measured:
UO-31 = assay: NCI in vitro five dose anticancer assay; type: cell-based, human
RPMI-8226 cell line = assay: NCI in vitro one dose anticancer assay; type: cell-based; settings: Homo sapiens, RPMI-8226, 48 h, read-out: % growth inhibition
Outline: (§1)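 NCI protocol. Test compound added once at 10−5 M to ~60 human tumour lines from nine subpanels. Incubated 48 h at 37 °C, 5% CO2, 95% air, 100% relative humidity. Endpoint by sulforhodamine B protein staining with spectrophotometric absorbance. Growth of treated cells reported as percent of untreated cells.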

IL-6 = IL-6 ELISA in K-562 cells; type: cell-based, human
Outline: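 K-562 cells exposed 24 h to vehicle (DMSO), test compound at 10 μM or dexamethasone (positive control). IL-6 secreted into cell-free supernatant quantified by human IL-6 ELISA kit. Expressed as % of vehicle control, mean ± SD of three independent experiments, each in triplicate. Time course: in 12-well plates, medium changed when compound (10 μM) added, and media sampled at 0, 1, 4, 8, 12, 24, 48 h.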

MDA-MB-435 = assay: NCI in vitro five dose anticancer assay; type: cell-based, human
SNB-19 = assay: NCI in vitro five dose anticancer assay; type: cell-based, human
BT-549 = assay: NCI in vitro five dose anticancer assay; type: cell-based, human
HOP-62 = assay: NCI in vitro five dose anticancer assay; type: cell-based, human
SR cell line = assay: NCI in vitro one dose anticancer assay; type: cell-based; settings: Homo sapiens, 48 h, read-out: % growth inhibition
Outline: as §1

NCI-H226 = assay: NCI in vitro five dose anticancer assay; type: cell-based, human
UACC-257 = assay: NCI in vitro five dose anticancer assay; type: cell-based, human
A549/ATCC = assay: NCI in vitro five dose anticancer assay; type: cell-based, human
HOP-92 = assay: NCI in vitro five dose anticancer assay; type: cell-based, human
RPMI-8226 = assay: NCI in vitro five dose anticancer assay; type: cell-based, human
ACHN = assay: NCI in vitro five dose anticancer assay; type: cell-based, human; settings: 48 h
HT29 = assay: NCI in vitro five dose anticancer assay; type: cell-based, human
EKVX = assay: NCI in vitro five dose anticancer assay; type: cell-based, human; settings: 48 h
SK-MEL-5 = assay: NCI in vitro five dose anticancer assay; type: cell-based, human
[1] = tested on: full panel of 58 human tumor cell lines; assay: NCI in vitro five dose anticancer assay, whole panel; type: cell-based; settings: read-out: GI50 (range over panel)
HL-60(TB) = assay: NCI in vitro five dose anticancer assay; type: cell-based, human
HCT-15 = assay: NCI in vitro five dose anticancer assay; type: cell-based, human
SN12C = assay: NCI in vitro five dose anticancer assay; type: cell-based, human; settings: 48 h
TK-10 = assay: NCI in vitro five dose anticancer assay; type: cell-based, human
IGROV1 = assay: NCI in vitro five dose anticancer assay; type: cell-based, human
STAT3 = STAT3 activation assay; type: cell-based, human; settings: K-562 cells, 10 μM, 24 h, nuclear extracts
Outline: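 K562 cells seeded overnight in 10 cm plates, then given vehicle, test compound (10 μM) or WP1066 (positive control) for 24 h. Nuclear fractions extracted by kit. STAT3 activation measured in nuclear extracts by TransAM STAT3 ELISA per manufacturer. Mean ± SD of three independent experiments, each in triplicate.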

SF-295 = assay: NCI in vitro five dose anticancer assay; type: cell-based, human
SK-MEL-28 = assay: NCI in vitro five dose anticancer assay; type: cell-based, human
DU-145 = assay: NCI in vitro five dose anticancer assay; type: cell-based, human
MDA-MB231/ATCC = assay: NCI in vitro five dose anticancer assay; type: cell-based, human
OVCAR-5 = assay: NCI in vitro five dose anticancer assay; type: cell-based, human

Work on `COc1ccc(C=CC(=O)c2ccc(NC(=O)CSc3nnc(-c4cc(OC)c(OC)c(OC)c4)o3)cc2)cc1` [Compound 8v, N-(4-(3-(4-Methoxyphenyl)acryloyl)phenyl)-2-((5-(3,4,5-trimethoxy-phenyl)-1,3,4-oxadiazol-2-yl)thio)acetamide] yielded a GI50 (UO-31; Homo sapiens, UO-31, 48 h) of 1.46 µM, a TGI (UO-31; UO-31, Renal Cancer, five dose, 48 h, SRB) of 2.97 µM and an inhibition at 10 µM (RPMI-8226 cell line) of 31.3 to 144%. The activity at 10 µM (IL-6; Homo sapiens, K562, 24 h, read-out: IL-6 protein levels (% of control)) was 20%, the “IL-6 levels after 48 h” value (IL-6; K-562 cells, 10 μM, time course) was “still downregulated” and the “time of initial downregulation of IL-6 protein levels after treatment” value (IL-6; K-562 cells, 10 μM, time course 0-48 h) was 8 h. It also gave a GI50 (MDA-MB-435; Homo sapiens, MDA-MB-435, 48 h) of 1.7 µM, a TGI (MDA-MB-435; MDA-MB-435, Melanoma, five dose, 48 h, SRB) of 3.40 µM and a GI50 (SNB-19; Homo sapiens, SNB-19, 48 h) of 1.78 µM. The TGI (SNB-19; SNB-19, CNS cancer, five dose, 48 h, SRB) was 3.56 µM, the TGI (BT-549; BT-549, Breast cancer, five dose, 48 h, SRB) was 2.81 µM and the GI50 (BT-549; Homo sapiens, BT-549, 48 h) was 1.4 µM. For the same compound, the TGI (HOP-62; HOP-62, Non-Small Cell Lung Cancer, five dose, 48 h, SRB) was 4.53 µM, the GI50 (HOP-62; Homo sapiens, HOP-62, 48 h) was 2.13 µM and the inhibition at 10 µM (SR cell line) was 32.9 to 160%. For the same compound, the GI50 (NCI-H226; Homo sapiens, NCI-H226, 48 h) was 2.67 µM, the TGI (NCI-H226; NCI-H226, Non-Small Cell Lung Cancer, five dose, 48 h, SRB) was 5.69 µM and the GI50 (UACC-257; Homo sapiens, UACC-257, 48 h) was 2.16 µM. It also gave a TGI (UACC-257; UACC-257, Melanoma, five dose, 48 h, SRB) of 4.69 µM, a TGI (A549/ATCC; A549/ATCC, Non-Small Cell Lung Cancer, five dose, 48 h, SRB) of 3.53 µM and a GI50 (A549/ATCC; Homo sapiens, A549, 48 h) of 1.84 µM. It also gave a TGI (HOP-92; HOP-92, Non-Small Cell Lung Cancer, five dose, 48 h, SRB) of 4.23 µM, a GI50 (HOP-92; Homo sapiens, HOP-92, 48 h) of 1.93 µM and a GI50 (RPMI-8226; Homo sapiens, RPMI-8226, 48 h) of 1.73 µM. The TGI (RPMI-8226; RPMI-8226, Leukemia, five dose, 48 h, SRB) was 4.31 µM, the GI50 (ACHN; Homo sapiens) was 1.72 µM and the TGI (ACHN; Renal Cancer, five dose, SRB) was 3.22 µM. The TGI (HT29; HT29, Colon Cancer, five dose, 48 h, SRB) was 3.62 µM, the GI50 (HT29; Homo sapiens, HT-29, 48 h) was 1.83 µM and the GI50 (EKVX; Homo sapiens) was 1.79 µM. For the same compound, the TGI (EKVX; Non-Small Cell Lung Cancer, five dose, SRB) was 3.98 µM, the GI50 (SK-MEL-5; Homo sapiens, SK-MEL-5, 48 h) was 2.14 µM and the TGI (SK-MEL-5; SK-MEL-5, Melanoma, five dose, 48 h, SRB) was 5.24 µM. It also gave a GI50 [1] of 0.32 to 11 µM, a TGI (HL-60(TB); HL-60(TB), Leukemia, five dose, 48 h, SRB) of 4.10 µM and a GI50 (HL-60(TB); Homo sapiens, HL-60, 48 h) of 2 µM. For the same compound, the TGI (HCT-15; HCT-15, Colon Cancer, five dose, 48 h, SRB) was 3.22 µM, the GI50 (HCT-15; Homo sapiens, HCT-15, 48 h) was 1.63 µM and the GI50 (SN12C; Homo sapiens) was 1.83 µM. For the same compound, the TGI (SN12C; Renal Cancer, five dose, SRB) was 3.57 µM, the GI50 (TK-10; Homo sapiens, TK-10, 48 h) was 1.52 µM and the TGI (TK-10; TK-10, Renal Cancer, five dose, 48 h, SRB) was 3.03 µM. For the same compound, the GI50 (IGROV1; Homo sapiens, IGROV-1, 48 h) was 1.54 µM, the TGI (IGROV1; IGROV1, Ovarian Cancer, five dose, 48 h, SRB) was 3.75 µM and the “inhibition of STAT3 activation” value (STAT3) was “most effective”. It also gave a GI50 (SF-295; Homo sapiens, SF-295, 48 h) of 1.77 µM, a TGI (SF-295; SF-295, CNS cancer, five dose, 48 h, SRB) of 3.35 µM and a GI50 (SK-MEL-28; Homo sapiens, SK-MEL-28, 48 h) of 1.74 µM. It also gave a TGI (SK-MEL-28; SK-MEL-28, Melanoma, five dose, 48 h, SRB) of 3.40 µM, a TGI (DU-145; DU-145, Prostate Cancer, five dose, 48 h, SRB) of 3.21 µM and a GI50 (DU-145; Homo sapiens, DU-145, 48 h) of 1.75 µM. It also gave a GI50 (MDA-MB231/ATCC; Homo sapiens, MDA-MB-231, 48 h) of 1.82 µM, a TGI (MDA-MB231/ATCC; MDA-MB231/ATCC, Breast cancer, five dose, 48 h, SRB) of 3.50 µM and a GI50 (OVCAR-5; Homo sapiens, OVCAR-5, 48 h) of 1.72 µM. For the same compound, the TGI (OVCAR-5; OVCAR-5, Ovarian Cancer, five dose, 48 h, SRB) was 3.30 µM.
